ChEMBL document CHEMBL1833937, “Structure-based design of pseudopeptidic inhibitors for SIRT1 and SIRT2” (J Med Chem, 2011)
The source made the active and inactive calls. The rule behind the calls is not given here. Where a SMILES comes first, the peptide text is derived from it. [ ]: non-standard residue; d: D form. Lys(Thioacetyl) = CC(=S)NCCCC[C@H](N)C(=O)O

Biological target: T1, NAD-dependent protein deacetylase sirtuin-1 (Homo sapiens, UniProt Q96EB6)
T1 sequence (Q96EB6 whole entry): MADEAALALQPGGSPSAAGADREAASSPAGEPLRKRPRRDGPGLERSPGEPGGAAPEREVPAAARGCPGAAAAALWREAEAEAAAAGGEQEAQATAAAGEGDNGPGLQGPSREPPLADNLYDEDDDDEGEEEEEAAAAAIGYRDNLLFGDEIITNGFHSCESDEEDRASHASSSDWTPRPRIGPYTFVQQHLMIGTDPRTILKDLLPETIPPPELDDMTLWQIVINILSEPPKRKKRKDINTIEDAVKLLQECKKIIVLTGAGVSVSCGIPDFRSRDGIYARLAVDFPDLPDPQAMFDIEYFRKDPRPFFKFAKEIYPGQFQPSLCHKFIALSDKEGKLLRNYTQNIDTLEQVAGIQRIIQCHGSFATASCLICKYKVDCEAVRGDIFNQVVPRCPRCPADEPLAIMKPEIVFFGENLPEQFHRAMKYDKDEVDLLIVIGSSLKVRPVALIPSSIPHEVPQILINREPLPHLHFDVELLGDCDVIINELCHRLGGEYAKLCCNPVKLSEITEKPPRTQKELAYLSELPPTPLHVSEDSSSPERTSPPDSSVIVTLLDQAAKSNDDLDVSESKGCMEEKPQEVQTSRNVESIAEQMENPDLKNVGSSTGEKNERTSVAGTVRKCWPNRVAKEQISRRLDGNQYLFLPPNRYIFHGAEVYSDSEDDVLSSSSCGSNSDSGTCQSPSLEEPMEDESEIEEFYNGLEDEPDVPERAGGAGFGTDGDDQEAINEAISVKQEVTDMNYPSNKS
Assay: Inhibition of recombinant GST-tagged SIRT1 after 1 hr by Fluor de Lys-based fluorescence assay
Details: not given
Procedure, shortened: (§1)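 Fluor de Lys deacetylation: GST-SIRT1 with KI177 substrate at 40 μM or GST-SIRT2 with KI179 substrate at 138 μM (70% of Km; Km 58 and 198 μM), 500 μM NAD+, assay buffer with 1 mg/mL BSA, DMSO 2.5 μL per 50 μL. Substrate, NAD+ and compound preincubated 5 min rt; enzyme starts reaction, 1 h 37 °C. Developer plus 2 mM nicotinamide, 45 min 37 °C; ex 355/em 460 nm. IC50 from 9-point dose-response (0.0001–2000 μM), at least three repeats.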

Compound	IC50
CC(=S)NCCCC[C@H](NC(=O)CCc1ccccc1)C(=O)N[C@@H](C)C(=O)O	990 nM
CC(=S)NCCCC[C@H](NC(=O)OCc1ccccc1)C(=O)N[C@@H](C)C(=O)O	1300 nM
CSCC[C@H](NC(=O)[C@H](CC(C)C)NC(=O)[C@H](CCCCNC(C)=S)NC(=O)[C@H](CCCCN)NC(=O)[C@@H](N)Cc1cnc[nH]1)C(=O)O (H-HK[Lys(Thioacetyl)]LM-OH)	310 nM
CC(=S)NCCCC[C@H](NC(=O)OCc1ccccc1)C(=O)NCC(=O)c1ccccc1	1600 nM
COC(=O)[C@H](C)NC(=O)[C@H](CCCCNC(C)=S)NC(C)=O	51000 nM
CC(=S)NCCCC[C@H](NC(=O)CCc1ccccc1O)C(=O)N[C@@H](C)C(=O)O	1000 nM
CC(=S)NCCCC[C@H](NC(=O)[C@H](C)N)C(=O)N[C@@H](C)C(=O)O	660 nM
CC(=S)NCCCC[C@H](NC(=O)[C@H](N)Cc1ccccc1)C(=O)N[C@@H](C)C(=O)O	18000 nM
CC(=S)NCCCC[C@H](NC(=O)OCc1ccccc1)C(=O)Nc1ccccc1F	7400 nM

Biological target: T2, NAD-dependent protein deacetylase sirtuin-1 (Homo sapiens) (UniProt Q96EB6)
T2 sequence (whole entry): T1 sequence (Q96EB6 whole entry)
Assay: Inhibition of recombinant GST-tagged SIRT1 at 200 uM after 1 hr by Fluor de Lys-based fluorescence assay
Details: not given
Procedure, shortened: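 Single-point Fluor de Lys test at 200 μM: GST-SIRT1 (40 μM KI177 substrate) or GST-SIRT2 (138 μM KI179 substrate), 500 μM NAD+, BSA-supplemented buffer, 5 min rt preincubation, enzyme-started 1 h at 37 °C. Developer with 2 mM nicotinamide 45 min 37 °C; fluorescence ex 355/em 460 nm. Percent inhibition ± standard deviation.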

Compound	inhibition
CC(=S)NCCCC[C@H](N)C(=O)N[C@@H](C)C(=O)O	46.9%

Biological target: T3, NAD-dependent protein deacetylase sirtuin-2 (Homo sapiens, UniProt Q8IXJ6)
T3 sequence (Q8IXJ6 whole entry): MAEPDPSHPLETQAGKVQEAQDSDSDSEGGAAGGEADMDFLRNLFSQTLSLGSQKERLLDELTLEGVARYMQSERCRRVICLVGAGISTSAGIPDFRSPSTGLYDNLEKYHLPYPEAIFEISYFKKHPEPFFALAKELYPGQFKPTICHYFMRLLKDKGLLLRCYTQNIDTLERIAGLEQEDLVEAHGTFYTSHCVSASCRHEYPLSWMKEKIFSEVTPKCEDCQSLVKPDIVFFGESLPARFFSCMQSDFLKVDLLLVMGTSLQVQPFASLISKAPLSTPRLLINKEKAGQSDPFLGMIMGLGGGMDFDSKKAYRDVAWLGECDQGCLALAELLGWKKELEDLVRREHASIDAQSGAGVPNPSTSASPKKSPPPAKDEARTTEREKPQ
Assay: Inhibition of recombinant GST-tagged SIRT2 after 1 hr by Fluor de Lys-based fluorescence assay
Details: not given
Procedure, shortened: as §1

Compound	IC50
CC(=S)NCCCC[C@H](NC(=O)CCc1ccccc1)C(=O)N[C@@H](C)C(=O)O	56 µM
CC(=S)NCCCC[C@H](NC(=O)OCc1ccccc1)C(=O)N[C@@H](C)C(=O)O	17 µM
CSCC[C@H](NC(=O)[C@H](CC(C)C)NC(=O)[C@H](CCCCNC(C)=S)NC(=O)[C@H](CCCCN)NC(=O)[C@@H](N)Cc1cnc[nH]1)C(=O)O (H-HK[Lys(Thioacetyl)]LM-OH)	6.3 µM
CC(=S)NCCCC[C@H](NC(=O)OCc1ccccc1)C(=O)NCC(=O)c1ccccc1	4.3 µM
COC(=O)[C@H](C)NC(=O)[C@H](CCCCNC(C)=S)NC(C)=O	862 µM
CC(=S)NCCCC[C@H](NC(=O)CCc1ccccc1O)C(=O)N[C@@H](C)C(=O)O	53 µM
CC(=S)NCCCC[C@H](NC(=O)[C@H](C)N)C(=O)N[C@@H](C)C(=O)O	36 µM
CC(=S)NCCCC[C@H](NC(=O)OCc1ccccc1)C(=O)Nc1ccccc1F	16 µM

Biological target: Histone deacetylase (Homo sapiens) (UniProt Q13547+O15379+Q9UBN7+Q92769+Q9UQL6+Q8WUI4+Q9BY41+Q96DB2+P56524+Q9UKV0+Q969S8)
Assay: Inhibition of HDAC in human HeLa nuclear extract at 200 uM after 1 hr by Fluor de Lys-based fluorescence assay
Type: protein assay
Details: not given
Procedure, shortened: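 HeLa nuclear extract as HDAC source, 50 μM acetylated Fluor de Lys HDAC substrate, compounds 200 μM in HDAC assay buffer; substrate addition starts reaction, 1 h at 37 °C. Developer plus […], 15 min at 25 °C; fluorescence ex 355/em 460 nm. Run twice; means and standard deviations.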

Compound	inhibition
CC(=S)NCCCC[C@H](NC(=O)CCc1ccccc1)C(=O)N[C@@H](C)C(=O)O	8.5%
CC(=S)NCCCC[C@H](NC(=O)OCc1ccccc1)C(=O)N[C@@H](C)C(=O)O	3.9%
CC(=S)NCCCC[C@H](NC(=O)OCc1ccccc1)C(=O)NCC(=O)c1ccccc1	5.1%
CC(=S)NCCCC[C@H](NC(=O)CCc1ccccc1O)C(=O)N[C@@H](C)C(=O)O	5.6%
CC(=S)NCCCC[C@H](NC(=O)[C@H](N)Cc1ccccc1)C(=O)N[C@@H](C)C(=O)O	7.6%
CC(=S)NCCCC[C@H](NC(=O)OCc1ccccc1)C(=O)Nc1ccccc1F	1.4%

Biological target: T2, NAD-dependent protein deacetylase sirtuin-1 (Homo sapiens)
Assay: Inhibition of human SIRT1 in human astrocytes assessed as increase in p53 acetylation level at 10 uM after 5 hrs by Western blot analysis in presence of etoposide-induced DNA damage
Type: cell-based
Details: not given
Procedure, shortened: (§2)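 Cells seeded at 10^5 per well and treated 24 h later with compound plus etoposide together for 5 h. Lysates (M-PER) cleared 16000g 20 min, equal protein on 4–12% SDS-PAGE, blotted to nitrocellulose, probed with rabbit monoclonal anti-acetyl-p53 (K382), actin as loading control, HRP secondary and chemiluminescence.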

Compound	Activity
CC(=S)NCCCC[C@H](NC(=O)OCc1ccccc1)C(=O)NCC(=O)c1ccccc1	Active

Biological target: T2, NAD-dependent protein deacetylase sirtuin-1 (Homo sapiens)
Assay: Inhibition of human SIRT1 in ARPE19 cells assessed as increase in p53 acetylation level at 10 uM after 5 hrs by Western blot analysis in presence of etoposide-induced DNA damage
Type: cell-based
Details: not given
Procedure, shortened: as §2

Compound	Activity
CC(=S)NCCCC[C@H](NC(=O)OCc1ccccc1)C(=O)NCC(=O)c1ccccc1	Active

Biological target: T2, NAD-dependent protein deacetylase sirtuin-1 (Homo sapiens)
Assay: Inhibition of human SIRT1 in SH-SY5Y cells assessed as increase in p53 acetylation level at 10 uM after 5 hrs by Western blot analysis in presence of etoposide-induced DNA damage
Type: cell-based
Details: not given
Procedure, shortened: as §2

Compound	Activity
CC(=S)NCCCC[C@H](NC(=O)OCc1ccccc1)C(=O)N[C@@H](C)C(=O)O	Active
CC(=S)NCCCC[C@H](NC(=O)OCc1ccccc1)C(=O)NCC(=O)c1ccccc1	Active

Test system: not listed separately
Assay: Cytotoxicity against human astrocytes at 10 uM by LDH assay
Type: cell-based
Details: astrocyte
Procedure, shortened: (§3)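 After plating at 10^5 cells/well and 24 h attachment, cells exposed 5 h to compound together with etoposide; cytotoxicity read as lactate dehydrogenase released into culture medium by a commercial LDH kit.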

Compound	Activity
CC(=S)NCCCC[C@H](NC(=O)OCc1ccccc1)C(=O)NCC(=O)c1ccccc1	Non-toxic

Test system: not listed separately
Assay: Cytotoxicity against human ARPE19 cells at 10 uM by LDH assay
Type: cell-based
Details: arpe-19, 10 µM
Procedure, shortened: as §3

Compound	Activity
CC(=S)NCCCC[C@H](NC(=O)OCc1ccccc1)C(=O)NCC(=O)c1ccccc1	Non-toxic

Test system: SH-SY5Y
Assay: Cytotoxicity against human SH-SY5Y cells at 10 uM by LDH assay
Type: functional, cell-based
Details: not given
Procedure, shortened: as §3

Compound	Activity
CC(=S)NCCCC[C@H](NC(=O)OCc1ccccc1)C(=O)N[C@@H](C)C(=O)O	inactive
CC(=S)NCCCC[C@H](NC(=O)OCc1ccccc1)C(=O)NCC(=O)c1ccccc1	inactive
